How the values were obtained:
Cannabinoid receptor 2 = Cannabinoid receptor 2 (Homo sapiens, UniProt P34972); test: Displacement of [3H]CP-55940 from human CB2 receptor
How it was run: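 HEK cells transfected with human recombinant CB2 used for competition binding against [3H]CP-55,940 (Kd 0.31 nM) at 0.084 nM with increasing test compound concentrations; Ki derived from IC50 via Cheng-Prusoff equation; means of at least three separate experiments run in duplicate.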

Cannabinoid receptor 1 = Cannabinoid receptor 1 (Homo sapiens, UniProt P21554); test: Displacement of [3H]CP-55940 from human CB1 receptor
Chain of Cannabinoid receptor 1 (P21554 whole entry): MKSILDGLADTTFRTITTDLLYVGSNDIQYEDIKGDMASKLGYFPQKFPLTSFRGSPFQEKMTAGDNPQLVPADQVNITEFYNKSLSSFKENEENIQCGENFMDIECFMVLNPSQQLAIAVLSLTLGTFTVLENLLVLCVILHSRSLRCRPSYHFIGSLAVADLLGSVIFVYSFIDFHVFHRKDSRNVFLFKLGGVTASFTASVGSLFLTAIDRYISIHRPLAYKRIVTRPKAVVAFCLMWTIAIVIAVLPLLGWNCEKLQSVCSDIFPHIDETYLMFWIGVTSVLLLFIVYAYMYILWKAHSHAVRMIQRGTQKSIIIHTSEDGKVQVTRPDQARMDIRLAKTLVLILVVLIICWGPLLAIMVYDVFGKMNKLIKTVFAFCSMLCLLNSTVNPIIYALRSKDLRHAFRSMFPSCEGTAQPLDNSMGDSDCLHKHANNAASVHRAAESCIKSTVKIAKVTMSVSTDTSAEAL

Chain of Cannabinoid receptor 2 (P34972 whole entry): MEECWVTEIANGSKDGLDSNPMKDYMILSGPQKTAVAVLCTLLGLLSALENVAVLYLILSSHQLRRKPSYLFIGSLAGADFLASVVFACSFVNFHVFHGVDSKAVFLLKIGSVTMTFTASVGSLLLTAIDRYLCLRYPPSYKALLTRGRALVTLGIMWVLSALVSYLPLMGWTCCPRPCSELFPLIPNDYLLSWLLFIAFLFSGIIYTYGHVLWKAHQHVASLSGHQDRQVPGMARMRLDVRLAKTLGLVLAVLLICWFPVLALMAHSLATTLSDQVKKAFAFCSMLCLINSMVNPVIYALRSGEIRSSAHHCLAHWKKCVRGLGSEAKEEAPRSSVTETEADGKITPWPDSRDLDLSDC

Q: What does the source list for `CCCCOC(=O)c1cc(O)c(-c2cc(C)cc(C)c2)c(O)c1`?
A: Ki (Cannabinoid receptor 2): > 3.2 µM; Ki (Cannabinoid receptor 1): 2.6 µM

Q: What does the source list for `COC(=O)c1cc(O)c(-c2cc(C)cc(C)c2)c(O)c1`?
A: Ki (Cannabinoid receptor 2): > 4.5 µM; Ki (Cannabinoid receptor 1): > 10 µM

Q: Which results are given for `COC(=O)c1cc(O)c(-c2cc(C)cc(C)c2)c(OC)c1`?
A: Ki (Cannabinoid receptor 2): > 6.4 µM; Ki (Cannabinoid receptor 1): > 10 µM

Q: Which Ki (Cannabinoid receptor 2) does the source give for `Cc1cc(C)cc(-c2c(O)cc(C(=O)O)cc2O)c1` here?
A: > 10 µM

Q: And the Ki (Cannabinoid receptor 1)?
A: > 10 µM

Q: Which Ki (Cannabinoid receptor 2) does the source give for `COc1cc(C(=O)O)cc(OC)c1-c1cc(C)cc(C)c1` here?
A: > 10 µM

Q: What about the Ki (Cannabinoid receptor 1) of the same compound?
A: > 10 µM

Q: Which Ki (Cannabinoid receptor 2) does the source give for `CCCCCOC(=O)c1cc(O)c(-c2cc(C)cc(C)c2)c(O)c1` here?
A: > 1.1 µM

Q: What about the Ki (Cannabinoid receptor 1) of the same compound?
A: 2 µM

Q: What does the source list for `CCCCCOC(=O)c1cc(O)c(-c2ccccc2)c(O)c1`?
A: Ki (Cannabinoid receptor 2): > 4 µM; Ki (Cannabinoid receptor 1): > 10 µM

Q: Which Ki (Cannabinoid receptor 2) does the source give for `COc1cc(C(=O)O)cc(O)c1-c1cc(C)cc(C)c1` here?
A: > 10 µM

Q: And the Ki (Cannabinoid receptor 1)?
A: > 10 µM

Q: Which Ki (Cannabinoid receptor 2) does the source give for `CCCCCOC(=O)c1cc(OC)c(-c2cc(C)cc(C)c2)c(OC)c1` here?
A: > 10 µM

Q: What about the Ki (Cannabinoid receptor 1) of the same compound?
A: > 10 µM

Q: Which Ki (Cannabinoid receptor 2) does the source give for `CCCCCOC(=O)c1cc(O)c(-c2cc(C)cc(C)c2)c(OC)c1` here?
A: 0.27 µM

Q: What about the Ki (Cannabinoid receptor 1) of the same compound?
A: 1.4 µM

Reference: ChEMBL document CHEMBL1146227, “Metabolically labile cannabinoid esters: a 'soft drug' approach for the development of cannabinoid-based therapeutic drugs” (Bioorg Med Chem Lett, 2007)
